# Compounds with a hit are over-represented: about 3.2% of the library has one in this group of screens.
# rCAG binder = binders of r(CAG) RNA repeats, primary screen, biochemical, fluorescence; r(CAG) RNA repeat, TO-PRO-1 dye displacement fluorescence; inhibition, % at 3 µM; hit rate 1.3% among 370,000; AID 651821, 2012;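 active = inhibition above the plate cutoff, the mean of all test compounds on that plate plus 3 SD, cut at about 35% in these data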;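 also: higher means more dye released from RNA so lower well fluorescence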
# DAGLB inhibitor = DAGLB lipase inhibitors, primary screen, biochemical, fluorescence, HTS; inhibition, % at 5.17 µM; AID 504411, 2011; Diacylglycerol lipase-beta (Homo sapiens), Q8NCG7; hit rate 0.059% among 340,000; HEK293T DAGLB membrane lysate, EnzChek fluorogenic substrate; in the data active = inhibition above about 34%
# PRMT1 FP inh = PRMT1 methyltransferase inhibitors, primary screen, biochemical, fluorescence polarization; Protein arginine N-methyltransferase 1 (Homo sapiens), Q99873; recombinant PRMT1, activity-based probe fluorescence polarization; inhibition, % at 2.79 µM; hit rate 1.3% among 370,000;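 active = inhibition above about 21% made by adding two undisclosed values, limit read from the data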
# Target sequence (Q99873 whole entry, looked up): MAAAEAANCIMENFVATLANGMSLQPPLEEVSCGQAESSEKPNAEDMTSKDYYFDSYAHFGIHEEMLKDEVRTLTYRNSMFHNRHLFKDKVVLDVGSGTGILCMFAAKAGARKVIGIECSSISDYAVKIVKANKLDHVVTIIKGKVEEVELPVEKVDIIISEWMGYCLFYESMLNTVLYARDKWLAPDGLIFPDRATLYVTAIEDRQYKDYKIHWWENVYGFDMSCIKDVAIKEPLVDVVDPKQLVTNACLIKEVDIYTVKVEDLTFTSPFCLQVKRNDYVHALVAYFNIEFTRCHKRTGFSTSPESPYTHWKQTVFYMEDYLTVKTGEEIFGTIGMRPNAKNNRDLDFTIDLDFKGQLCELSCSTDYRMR
# LEDGF integ inh = blockers of LEDGF/p75-dependent integrase strand transfer – biochemical, TR-FRET, high throughput, primary screen; TR-FRET IN-LEDGF/p75 DNA integration, Eu/Cy5; inhibition, % at 3.7 µM; hit rate 0.64% among 370,000;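 active = inhibition above the screen-wide mean plus 3 SD, cut at about 13% in these data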;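 also: signal is the Cy5 over europium emission ratio at 671 and 618 nm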
# HTRA1 inhibitor = HTRA1 serine protease inhibitors, primary screen, biochemical, fluorescence polarization, HTS. recombinant HTRA1, FP-rhodamine activity-based probe. inhibition, % at 5.96 µM. hit rate 0.5% among 340,000. Q92743; in the data active = inhibition above about 36%
# mABHD4 FP = ABHD4 inhibitors, primary screen, biochemical, fluorescence polarization, mouse. purified mABHD4, FP-Rh probe fluorescence polarization. (Lyso)-N-acylphosphatidylethanolamine lipase (Mus musculus), Q8VD66. inhibition, % at 8.92 µM. hit rate 0.54% among 370,000. AID 720543, 2013;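 active = inhibition exceeding the mean over every tested compound plus 3 SD, cut at about 30% in these data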
#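 Doses – 8.92 µM, single dose · Material – wild-type mouse ABHD4 protein · Replication – single well per compound (singlicate) · Measure – percent inhibition of probe binding, normalized to plate controls · Schedule – 45 min compound pre-incubation plus 60 min probe step, 25 °C · Detection – fluorescence polarization with parallel and perpendicular emission, 525/598 nm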
# A number is an active result; . = inactive; / = no result shown.
SMILES,rCAG binder,DAGLB inhibitor,PRMT1 FP inh,LEDGF integ inh,HTRA1 inhibitor,mABHD4 FP
COc1cc(/C=N/Nc2ccc([N+](=O)[O-])cc2S(=O)(=O)N2CCOCC2)cc(OC)c1OC,.,.,.,.,.,.
O=[N+]([O-])c1ccc(-c2ccc(C=Nc3cccc4ccccc34)o2)cc1,.,.,22.0,.,.,.
COc1ccc2cc(CN(CCc3ccccc3)Cc3nnnn3Cc3ccco3)c(=O)[nH]c2c1,.,.,22.1,.,.,.
Cc1ccc(S(=O)(=O)Nc2ccc(N(C)C)cc2)cc1,.,.,.,.,.,.
Cc1cc(N2CCCC2=O)cc(C)c1S(=O)(=O)Nc1c(C)nn(C)c1C,.,.,.,.,.,.
Cc1c(OC(C)C(=O)NC(Cc2c[nH]c3ccc(O)cc23)C(=O)O)ccc2c1oc(=O)c1ccccc12 (stereo unspecified),58.0,.,.,.,.,.
Cc1ccc(Cc2c(-c3ccco3)nc3ccc(C)cn23)cc1,.,/,21.5,.,/,.
O=C(CCN1CCOCC1)c1ccc2c(c1)OCCO2,.,.,23.8,.,.,.
Cc1cc(C)nc(SCNC(=O)c2ccc(F)cc2)n1,.,.,25.5,.,.,.
COCCNCCCCOc1c(Cl)cc(C)cc1Br,.,.,.,.,.,.
CN1C(=O)S/C(=C\c2ccccc2OCc2ccc(C(=O)O)cc2)C1=O,.,.,.,.,.,.
Cc1c(NC(=O)C(C)OC(=O)CC2Sc3ccccc3NC2=O)c(=O)n(-c2ccccc2)n1C (stereo unspecified),.,.,.,.,.,.
COc1ccc(C(=O)CSc2nnc(-c3ccco3)n2C)cc1,.,.,24.4,.,.,.
CC1C2(C)OC(=N)C(C#N)(C(C)O2)C1(C#N)C#N (stereo unspecified),/,.,/,/,.,/
S=c1[nH]nc(-c2ccccc2)n1/N=C/c1cccc(Br)c1,.,.,.,.,.,.
CCc1nnc(NS(=O)(=O)c2ccc(NC(=S)NC(=O)c3ccncc3)cc2)s1,.,.,.,.,.,.
O=S(=O)(Nc1nc2ccccc2nc1NCc1ccco1)c1ccc(F)cc1,.,.,.,.,.,.
Cc1cccc2c1NC(=O)/C2=C\C(=O)c1cccs1,.,.,.,.,.,.
CCc1cc(=O)oc2c(CN3CCCC3)c(O)c(Cl)cc12,.,.,.,.,.,.
c1ccc2c(c1)-c1nc3ccccc3cc1C2N1CCOCC1 (stereo unspecified),.,.,.,.,.,.
CC(=O)c1cccc(NC(=O)CSC(=O)c2ccccc2)c1,.,.,48.7,.,.,.
CC(C)c1nnc(NC(=O)c2cccs2)s1,.,.,24.5,.,.,.
Cc1ccc(S(=O)(=O)Nc2ccc(O)c3cccnc23)cc1,.,.,21,.,.,.
O=C1N=C(N2CCCC2C(=O)O)S/C1=C\c1ccco1 (stereo unspecified),.,/,.,27.0,/,.
CCOc1ccc(C2C(C#N)=C(C)NC3=C2C(=O)c2ccccc23)cc1 (stereo unspecified),.,.,.,.,.,.
SMILES,rCAG binder,DAGLB inhibitor,PRMT1 FP inh,LEDGF integ inh,HTRA1 inhibitor,mABHD4 FP
O=C(CSCc1ccc(Cl)cc1)NCCSCc1ccco1,.,.,23.5,.,.,.
COc1ccc(S(=O)(=O)Nc2ccccc2C(=O)NCc2ccco2)cc1Br,43.3,.,.,.,.,.
COC(=O)c1ccc2nc(-c3ccco3)c(Cc3ccc(OC)cc3C)n2c1,.,/,21.9,.,/,.
Cc1cccc(-n2nc3c(c2NC(=O)c2ccco2)CSC3)c1C,.,.,30.3,28.8,.,.
COc1ccc(CN(Cc2ccc(C(=O)O)cc2)C(=S)Nc2cc(C)cc(C)c2)cc1OC,.,.,.,.,.,.
CC(=O)NC(c1ccc(C)cc1)c1cc([N+](=O)[O-])c2cccnc2c1O (stereo unspecified),.,.,.,.,.,.
O=C(NN1C(=O)/C(=C/c2ccc(O)cc2)SC1=S)c1ccccc1O,.,.,.,.,.,.
O=C1C(Cl)=C(Nc2ccccc2O)C(=O)N1c1ccccc1,.,.,21.8,.,.,.
Cc1cccc(NC(=O)CN2C(=O)N/C(=C/c3ccc(C)s3)C2=O)c1,.,.,.,.,.,.
CC1(C)N([O-])c2cc([N+](=O)[O-])ccc2[N+]1=O,.,/,.,20.7,/,37.0
Cc1cc(NC(=O)CSc2[nH]c(=O)cc(C(F)(F)F)c2C#N)no1,.,.,.,.,.,.
CCOC(=O)c1cnc(Nc2nc3ccccc3o2)nc1CN1CCN(C)CC1,.,.,.,17.9,.,.
Cc1[nH]c2ccccc2c1CC(=O)Nc1ccc(N(C)c2cccnc2)c(-c2cccc(Cl)c2)c1,.,/,.,.,/,30.1
CC1OC2(C)OC(=N)C1(C#N)C(C#N)(C#N)C2c1ccccc1 (stereo unspecified),.,.,24.8,.,.,.
COc1ccc(OC)c(C2C(C#N)=C(N)Oc3cc(C)n(Cc4ccccn4)c(=O)c32)c1 (stereo unspecified),.,.,.,.,.,.
COc1ccc(C(=O)OCC(=O)N2CCc3ccccc3C2)cc1OC,.,.,.,.,.,.
Nc1ccc(N)c(C(=O)O)c1,/,.,/,/,54,/
Cc1onc(-c2c(F)cccc2Cl)c1C(=O)Nc1ccc(S(=O)(=O)N2CCOCC2)cc1,.,.,.,.,.,.
CSc1ccc(/C=N/n2c(COc3ccccc3)n[nH]c2=S)cc1,.,.,22,.,.,.
Cc1cc2ccccn2c1C(=O)c1nc(NCc2ccccc2)ncc1Cl,.,.,.,.,.,.
CCOc1ccc(-c2cccc(NS(=O)(=O)c3cc([N+](=O)[O-])ccc3Cl)c2)nn1,39.6,.,.,.,.,.
CCOC(=O)C1=C(CS(=O)(=O)c2ccccc2)NC(=O)NC1c1ccccc1OCC (stereo unspecified),.,.,.,.,.,.
COCCN(C(=S)Nc1c(C)cccc1C)C(C)c1cccnc1 (stereo unspecified),.,.,.,.,.,.
CC(C)C(C)(C#N)NC(=O)CSc1nc2scc(-c3ccco3)c2c(=O)n1-c1ccccc1 (stereo unspecified),.,.,22.1,.,.,.
CCOc1ccccc1NC(=O)C(NCCc1ccc(OC)cc1)c1ccccc1 (stereo unspecified),.,.,21.2,.,.,.
CC(C)c1ccc(NC(=O)Nc2nc(C(N)C(C)C)cs2)cc1 (stereo unspecified),.,/,.,.,/,.
Cc1ccc(S(=O)(=O)NCC(=O)OCC(=O)Nc2cccc(S(=O)(=O)N3CCOCC3)c2)cc1,.,.,.,26.9,.,.
Cc1ccc(S(=O)(=O)c2nc(-c3ccco3)oc2SCC(N)=O)cc1,.,.,21.4,.,.,.
COc1ccc(OC)c(C2CC(=O)N3CN(c4cccc(Cl)c4)CSC3=C2C#N)c1 (stereo unspecified),.,.,.,.,.,.
Cc1ccc(C(=O)NN2C(=O)C3C4C=CC(C4)[C@@H]3C2=O)cc1 (stereo partly specified),.,.,.,.,.,.
